Data as given in ChEMBL document CHEMBL3603735 (J Med Chem, 2015).

Assays:
[1] = biological target: T1, Neuronal acetylcholine receptor; alpha4/beta2 (Homo sapiens, UniProt P17787+P43681); test: Agonist activity at human alpha4beta2 nAChR expressed in rat GH4C1 cells assessed as induction of peak current amplitude at holding potential of -70 mV by whole-cell patch clamp assay relative to acetylcholine; type: cell-based; settings: GH4-C1
Outline: (§1)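 Human α3β4 or α4β2 nAChR transiently transfected into rat anterior pituitary GH4C1 cells (0.5 μg each subunit cDNA, magnetofection). Whole-cell patch clamp at −70 mV holding potential, with gravity-driven fast perfusion. Agonist concentrations applied sequentially. Peak currents normalized to 1 mM ACh on the same cell. EC50, Imax and nH from Hill equation fit.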

[2] = biological target: Neuronal acetylcholine receptor subunit alpha-7 (Rattus norvegicus, UniProt Q05941); test: Displacement of [125I]]-alpha-bungarotoxin from alpha7 nAChR in rat hippocampus membranes by liquid scintillation counting method; type: cell membranes, Membrane
Outline: (§2)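 Rat hippocampus (α7) or cortex (α4β2) membranes. Ki obtained by simultaneous nonlinear least-squares fitting of three saturation plus three competition binding experiments per compound per subtype.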

[3] = biological target: T2, Neuronal acetylcholine receptor; alpha3/beta4 (Homo sapiens, UniProt P30926+P32297); test: Displacement of [3H]epibatidine from human alpha3beta4 nAChR expressed in HEK293 cell membranes by liquid scintillation counting method
Outline: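 Competition against [3H]epibatidine on membranes of human α3β4-transfected cells. Ki obtained by simultaneously fitting three independent saturation and three competition experiments per compound with nonlinear least squares.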

[4] = biological target: T2, Neuronal acetylcholine receptor; alpha3/beta4; test: Agonist activity at human alpha3beta4 nAChR expressed in rat GH4C1 cells assessed as induction of peak current amplitude at holding potential of -70 mV by whole-cell patch clamp assay; type: cell-based, GH4-C1
Outline: (§3)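 Human α3β4 or α4β2 subunit cDNAs (0.5 μg each) transiently transfected into rat GH4C1 cells by magnetofection. Whole-cell voltage clamp at −70 mV, 85−90% series-resistance compensation, fast gravity-perfusion exchanger. Agonist concentrations applied sequentially; peak currents normalized to 1 mM ACh on the same cell. EC50 and nH from Hill-equation fit where possible.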

[5] = biological target: Neuronal acetylcholine receptor; alpha4/beta2 (Rattus norvegicus, UniProt P09483+P12390); test: Displacement of [3H]epibatidine from alpha4beta2 nAChR in rat cortex membranes by liquid scintillation counting method; type: cell membranes; outline: as §2
[6] = biological target: T2, Neuronal acetylcholine receptor; alpha3/beta4; test: Agonist activity at human alpha3beta4 nAChR expressed in rat GH4C1 cells assessed as induction of peak current amplitude at holding potential of -70 mV by whole-cell patch clamp assay relative to acetylcholine; type: cell-based; settings: GH4-C1; outline: as §1
[7] = biological target: T1, Neuronal acetylcholine receptor; alpha4/beta2; test: Agonist activity at human alpha4beta2 nAChR in (alpha4)3(beta2)2 stoichiometry form relative to control; type: protein-complex assay
[8] = biological target: T1, Neuronal acetylcholine receptor; alpha4/beta2; test: Agonist activity at human alpha4beta2 nAChR expressed in rat GH4C1 cells assessed as induction of peak current amplitude at holding potential of -70 mV by whole-cell patch clamp assay; type: cell-based, GH4-C1; outline: as §1
[9] = biological target: T1, Neuronal acetylcholine receptor; alpha4/beta2; test: Selectivity index, ratio of EC50 for human alpha3beta4 nAChR expressed in rat GH4C1 cells to EC50 for human alpha4beta2 nAChR expressed in rat GH4C1 cells; type: cell-based; settings: GH4-C1; outline: as §3

T1 sequence (P17787 whole entry, the tested form may be a part): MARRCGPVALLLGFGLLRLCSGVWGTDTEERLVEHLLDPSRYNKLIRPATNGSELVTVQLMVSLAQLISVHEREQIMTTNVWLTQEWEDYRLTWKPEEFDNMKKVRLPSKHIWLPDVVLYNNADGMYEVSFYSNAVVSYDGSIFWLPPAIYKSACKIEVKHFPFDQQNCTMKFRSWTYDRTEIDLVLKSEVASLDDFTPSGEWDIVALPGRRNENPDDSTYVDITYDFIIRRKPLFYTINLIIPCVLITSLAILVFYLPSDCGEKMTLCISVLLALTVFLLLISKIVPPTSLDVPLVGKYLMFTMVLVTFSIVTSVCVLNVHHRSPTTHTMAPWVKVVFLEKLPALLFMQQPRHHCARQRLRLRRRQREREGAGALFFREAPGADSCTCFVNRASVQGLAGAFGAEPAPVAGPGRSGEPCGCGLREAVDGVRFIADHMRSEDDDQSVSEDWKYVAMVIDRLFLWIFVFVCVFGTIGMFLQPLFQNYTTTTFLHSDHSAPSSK
T1 sequence (P43681 whole entry, the tested form may be a part): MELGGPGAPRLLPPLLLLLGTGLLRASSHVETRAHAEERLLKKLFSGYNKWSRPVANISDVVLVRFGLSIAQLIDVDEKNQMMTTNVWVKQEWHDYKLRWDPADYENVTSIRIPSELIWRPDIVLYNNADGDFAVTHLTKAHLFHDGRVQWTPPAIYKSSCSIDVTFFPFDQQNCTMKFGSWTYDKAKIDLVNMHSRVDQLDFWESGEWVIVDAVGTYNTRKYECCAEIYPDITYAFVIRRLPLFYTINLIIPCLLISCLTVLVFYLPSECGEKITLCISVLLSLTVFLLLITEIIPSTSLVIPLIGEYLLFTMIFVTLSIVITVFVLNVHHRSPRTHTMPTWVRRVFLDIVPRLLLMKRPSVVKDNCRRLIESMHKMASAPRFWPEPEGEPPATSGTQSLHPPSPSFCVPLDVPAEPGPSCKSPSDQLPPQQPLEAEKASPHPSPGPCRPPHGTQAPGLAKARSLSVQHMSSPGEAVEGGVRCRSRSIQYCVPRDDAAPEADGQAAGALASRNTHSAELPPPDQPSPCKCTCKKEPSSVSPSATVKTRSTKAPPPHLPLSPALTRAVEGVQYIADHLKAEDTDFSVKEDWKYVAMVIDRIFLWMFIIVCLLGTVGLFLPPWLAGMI
Neuronal acetylcholine receptor subunit alpha-7, sequence (Q05941 whole entry): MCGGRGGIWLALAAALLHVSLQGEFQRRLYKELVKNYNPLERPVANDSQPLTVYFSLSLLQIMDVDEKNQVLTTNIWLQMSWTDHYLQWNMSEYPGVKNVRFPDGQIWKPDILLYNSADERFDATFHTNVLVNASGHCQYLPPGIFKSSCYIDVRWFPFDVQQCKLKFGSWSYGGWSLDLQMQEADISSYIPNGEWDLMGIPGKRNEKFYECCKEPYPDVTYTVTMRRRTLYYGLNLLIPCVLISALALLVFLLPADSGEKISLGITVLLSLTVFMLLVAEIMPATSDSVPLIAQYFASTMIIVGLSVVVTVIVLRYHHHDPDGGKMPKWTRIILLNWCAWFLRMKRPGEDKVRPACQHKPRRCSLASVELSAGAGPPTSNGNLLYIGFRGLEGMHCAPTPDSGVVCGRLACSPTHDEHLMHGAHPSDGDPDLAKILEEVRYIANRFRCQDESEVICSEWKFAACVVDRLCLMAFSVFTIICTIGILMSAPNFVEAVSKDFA
T2 sequence (P30926 whole entry): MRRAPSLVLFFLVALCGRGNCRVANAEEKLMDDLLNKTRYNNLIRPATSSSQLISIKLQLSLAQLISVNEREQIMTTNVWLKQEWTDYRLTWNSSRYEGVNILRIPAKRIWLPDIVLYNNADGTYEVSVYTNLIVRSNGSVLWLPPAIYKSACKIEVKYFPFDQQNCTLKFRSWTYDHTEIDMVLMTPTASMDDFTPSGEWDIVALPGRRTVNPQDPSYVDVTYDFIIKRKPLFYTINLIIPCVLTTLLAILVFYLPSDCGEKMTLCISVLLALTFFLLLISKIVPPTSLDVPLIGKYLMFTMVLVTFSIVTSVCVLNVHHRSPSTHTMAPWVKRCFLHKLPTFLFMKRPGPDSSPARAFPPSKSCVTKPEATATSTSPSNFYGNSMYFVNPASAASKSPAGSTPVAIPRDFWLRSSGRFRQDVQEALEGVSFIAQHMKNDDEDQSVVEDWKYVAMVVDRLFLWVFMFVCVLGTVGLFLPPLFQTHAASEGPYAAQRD
T2 sequence (P32297 whole entry): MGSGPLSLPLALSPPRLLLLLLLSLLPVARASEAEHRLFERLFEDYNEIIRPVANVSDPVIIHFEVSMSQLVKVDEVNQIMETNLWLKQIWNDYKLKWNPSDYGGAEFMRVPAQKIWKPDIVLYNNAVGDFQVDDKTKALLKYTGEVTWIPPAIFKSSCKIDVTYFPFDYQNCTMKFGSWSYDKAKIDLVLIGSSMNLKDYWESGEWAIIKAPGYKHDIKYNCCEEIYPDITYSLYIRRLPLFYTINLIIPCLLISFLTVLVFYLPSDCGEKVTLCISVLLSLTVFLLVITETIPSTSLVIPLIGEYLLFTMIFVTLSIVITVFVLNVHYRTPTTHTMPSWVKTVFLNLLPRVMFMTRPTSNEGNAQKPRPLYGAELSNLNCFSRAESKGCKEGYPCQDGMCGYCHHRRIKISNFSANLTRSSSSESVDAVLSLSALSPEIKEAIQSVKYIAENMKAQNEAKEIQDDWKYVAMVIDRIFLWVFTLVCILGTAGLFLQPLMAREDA
Neuronal acetylcholine receptor; alpha4/beta2 (Rattus norvegicus, UniProt P09483+P12390), sequence (P09483 whole entry): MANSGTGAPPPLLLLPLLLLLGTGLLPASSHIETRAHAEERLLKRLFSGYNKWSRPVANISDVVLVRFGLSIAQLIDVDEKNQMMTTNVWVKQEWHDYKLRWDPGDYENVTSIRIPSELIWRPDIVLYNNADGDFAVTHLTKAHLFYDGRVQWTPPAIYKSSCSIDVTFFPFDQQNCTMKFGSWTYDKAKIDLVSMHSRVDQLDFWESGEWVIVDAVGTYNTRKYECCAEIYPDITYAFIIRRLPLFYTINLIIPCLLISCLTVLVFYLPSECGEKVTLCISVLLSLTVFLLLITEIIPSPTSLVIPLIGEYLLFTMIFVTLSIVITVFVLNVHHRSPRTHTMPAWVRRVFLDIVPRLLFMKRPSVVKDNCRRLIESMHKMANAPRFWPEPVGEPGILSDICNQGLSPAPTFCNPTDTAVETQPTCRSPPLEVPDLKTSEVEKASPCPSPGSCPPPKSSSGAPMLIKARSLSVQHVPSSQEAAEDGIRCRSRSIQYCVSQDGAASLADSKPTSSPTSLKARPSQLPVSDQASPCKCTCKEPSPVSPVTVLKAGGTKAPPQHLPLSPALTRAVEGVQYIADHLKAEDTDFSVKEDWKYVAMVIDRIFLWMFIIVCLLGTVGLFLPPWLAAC
Neuronal acetylcholine receptor; alpha4/beta2 (Rattus norvegicus, UniProt P09483+P12390), sequence (P12390 whole entry): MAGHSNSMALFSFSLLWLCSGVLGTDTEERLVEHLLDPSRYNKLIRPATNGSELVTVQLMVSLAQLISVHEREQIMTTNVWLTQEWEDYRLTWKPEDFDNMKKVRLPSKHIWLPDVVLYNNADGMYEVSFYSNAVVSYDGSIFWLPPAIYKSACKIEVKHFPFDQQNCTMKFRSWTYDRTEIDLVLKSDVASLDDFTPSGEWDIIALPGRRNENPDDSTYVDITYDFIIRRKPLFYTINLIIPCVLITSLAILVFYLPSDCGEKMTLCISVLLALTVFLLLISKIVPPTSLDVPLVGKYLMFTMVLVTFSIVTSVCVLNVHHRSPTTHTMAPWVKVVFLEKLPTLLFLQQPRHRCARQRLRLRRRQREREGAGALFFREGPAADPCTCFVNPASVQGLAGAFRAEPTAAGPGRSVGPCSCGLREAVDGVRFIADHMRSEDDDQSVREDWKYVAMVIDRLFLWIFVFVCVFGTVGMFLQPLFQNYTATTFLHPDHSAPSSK

Structure (SMILES)	Imax [1]	Ki [2]	Ki [3]	EC50 [4]	Ki [5]	Imax [6]	Efficacy [7]	EC50 [8]	Ratio EC50 [9]
CN1CC[C@H]1COc1cccc(O)c1	131%	29 nM	102 nM	9200 nM	8.5 nM	57%	–	–	–
Oc1cncc(OC[C@@H]2CCCN2)c1	–	3500 nM	100 nM	–	2.5 nM	–	–	–	–
COc1ccc(O)cc1OC[C@@H]1CCCN1	–	–	7700 nM	–	1080 nM	–	–	–	–
CC(Oc1ccccc1)C1CCCN1C (mixture of isomers)	–	8900 nM	1400 nM	–	4590 nM	–	–	–	–
C[C@H](Oc1cccnc1)[C@@H]1CCCN1C	–	6100 nM	5600 nM	–	877 nM	–	–	–	–
OCCCCC#Cc1cncc(OC[C@@H]2CCN2)c1	39%	–	–	–	–	24%	6%	0.27 nM	–
COc1ccccc1OC[C@@H]1CCCN1	–	–	3600 nM	–	53500 nM	–	–	–	–
COc1ccc(O)cc1OC[C@@H]1CCCN1C	17%	1150 nM	271 nM	–	18.9 nM	7%	–	–	–
Oc1cccc(OC[C@@H]2CCN2)c1	–	1200 nM	40 nM	–	7.1 nM	–	–	–	–
CN1CC[C@H]1COc1ccccc1	–	–	–	–	101 nM	–	–	–	–
COc1ccncc1OC[C@@H]1CCCN1	–	21500 nM	2900 nM	–	613 nM	–	–	–	–
Oc1cccc(OC[C@@H]2CCCN2)c1	–	212 nM	3800 nM	–	407 nM	–	–	–	–
COc1ccncc1OC[C@@H]1CCCN1C	–	9400 nM	2100 nM	–	255 nM	–	–	–	–
C[C@@H](Oc1cccnc1)[C@@H]1CCCN1C (racemic)	39%	388 nM	5000 nM	–	27 nM	7%	–	13 nM	–
COc1ncccc1OC[C@@H]1CCCN1	–	–	5300 nM	–	8960 nM	–	–	–	–
c1ccc(OC[C@@H]2CCN2)cc1	–	–	–	–	52 nM	–	–	–	–
C[C@@H](Oc1cccc(O)c1)[C@@H]1CCCN1C (racemic)	–	57 nM	257 nM	–	11.1 nM	–	–	–	–
COc1ccccc1OC[C@@H]1CCCN1C	–	–	749 nM	–	9400 nM	–	–	–	–
C[C@@H](Oc1ccccc1)[C@@H]1CCCN1C (racemic)	–	15200 nM	1300 nM	–	1550 nM	–	–	–	–
COc1ncccc1OC[C@@H]1CCCN1C	–	–	793 nM	–	7280 nM	–	–	–	–
C[C@H](Oc1cccc(O)c1)[C@@H]1CCCN1C	–	743 nM	752 nM	–	192 nM	–	–	–	–
CN1CCC[C@H]1[C@@H]1COc2ccc(O)cc2O1	29%	–	–	17000 nM	–	28%	–	300 nM	57
CN1CCC[C@H]1COc1cncc(O)c1	661%	321 nM	235 nM	–	3.7 nM	15%	–	73000 nM	–
CN1CCC[C@H]1COc1cccc(O)c1	162%	119 nM	74 nM	9000 nM	1.1 nM	85%	–	4400 nM	–
